Converted amounts (≈) assume the structure as drawn.
Tests used:
[1] = Cytotoxicity against human ACHN cells assessed as cell growth at 10^-5 M after 48 hrs by SRB assay relative to control; format: functional; details: read-out: Activity
Summary of the method: (§1)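 NCI single-dose primary screen run under the US NCI protocol. Compounds tested at 10 µM across the 60-cell-line panel, with growth percent reported for each line.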

[2] = Cytotoxicity against human SNB75 cells assessed as cell growth at 10^-5 M after 48 hrs by SRB assay relative to control; format: functional; details: SNB-75, 48 h, read-out: Activity
Summary of the method: (§2)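 Single-dose NCI 60-cell-line screen run under the US NCI protocol. Compounds tested at 10 µM. Read-out is growth percent for each cell line.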

[3] = Cytotoxicity against human KM12 cells assessed as cell growth at 10^-5 M after 48 hrs by SRB assay relative to control; format: functional; details: KM12, 48 h, read-out: Activity; summary of the method: as §1
[4] = Cytotoxicity against human MT4 cells assessed as decrease in cell viability after 5 days by MTT assay; format: toxicity, cell-based
Summary of the method: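 MT-4 cells in mock-infected wells of the anti-HIV MTT setup. Compounds in serial five-fold dilutions in triplicate, cells at 6 × 10^5 cells/mL. Absorbance at 540 and 690 nm, median OD of three wells. CC50 is the concentration that lowers OD540 of the mock-infected control by 50%.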

[5] = Cytotoxicity against human SN12C cells assessed as cell growth at 10^-5 M after 48 hrs by SRB assay relative to control; format: functional; details: read-out: Activity; summary of the method: as §2
[6] = Cytotoxicity against human NCI-H226 cells assessed as cell growth at 10^-5 M after 48 hrs by SRB assay relative to control; format: functional; details: NCI-H226, 48 h, read-out: Activity; summary of the method: as §1
[7] = Cytotoxicity against human BT549 cells assessed as cell growth at 10^-5 M after 48 hrs by SRB assay relative to control; format: functional; details: BT-549, 48 h, read-out: Activity; summary of the method: as §1
[8] = Cytotoxicity against human SK-MEL-2 cells assessed as cell growth at 10^-5 M after 48 hrs by SRB assay relative to control; format: functional; details: SK-MEL-2, 48 h, read-out: Activity; summary of the method: as §2
[9] = Cytotoxicity against human MDA-MB-435 cells assessed as cell growth at 10^-5 M after 48 hrs by SRB assay relative to control; format: functional; details: MDA-MB-435, 48 h, read-out: Activity; summary of the method: as §1
[10] = Cytotoxicity against human LOXIMVI cells assessed as cell growth at 10^-5 M after 48 hrs by SRB assay relative to control; format: functional; details: LOX IMVI, read-out: Activity; summary of the method: as §1
[11] = Cytotoxicity against human SK-MEL-5 cells assessed as cell growth at 10^-5 M after 48 hrs by SRB assay relative to control; format: functional; details: SK-MEL-5, 48 h, read-out: Activity; summary of the method: as §2
[12] = Cytotoxicity against human HOP62 cells assessed as cell growth at 10^-5 M after 48 hrs by SRB assay relative to control; format: functional; details: HOP-62, 48 h, read-out: Activity; summary of the method: as §1
[13] = Cytotoxicity against human A549 cells assessed as cell growth at 10^-5 M after 48 hrs by SRB assay relative to control; format: functional; details: A549, 48 h, read-out: Activity; summary of the method: as §1
[14] = Cytotoxicity against human HCC2998 cells assessed as cell growth at 10^-5 M after 48 hrs by SRB assay relative to control; format: functional; details: HCC 2998, 48 h, read-out: Activity; summary of the method: as §1
[15] = Cytotoxicity against human SK-MEL-28 cells assessed as cell growth at 10^-5 M after 48 hrs by SRB assay relative to control; format: functional; details: SK-MEL-28, 48 h, read-out: Activity; summary of the method: as §2
[16] = Cytotoxicity against human K562 cells assessed as cell growth at 10^-5 M after 48 hrs by SRB assay relative to control; format: functional; details: K562, 48 h, read-out: Activity; summary of the method: as §1
[17] = Cytotoxicity against human HCT15 cells assessed as cell growth at 10^-5 M after 48 hrs by SRB assay relative to control; format: functional; details: HCT-15, 48 h, read-out: Activity; summary of the method: as §1
[18] = Cytotoxicity against human MDA-MB-468 cells assessed as cell growth at 10^-5 M after 48 hrs by SRB assay relative to control; format: functional; details: MDA-MB-468, 48 h, read-out: Activity; summary of the method: as §1
[19] = Cytotoxicity against human SW620 cells assessed as cell growth at 10^-5 M after 48 hrs by SRB assay relative to control; format: functional; details: SW-620, 48 h, read-out: Activity; summary of the method: as §2
[20] = Cytotoxicity against human SR cells assessed as cell growth at 10^-5 M after 48 hrs by SRB assay relative to control; format: functional; details: read-out: Activity; summary of the method: as §2
[21] = Cytotoxicity against human OVCAR3 cells assessed as cell growth at 10^-5 M after 48 hrs by SRB assay relative to control; format: functional; details: OVCAR-3, 48 h, read-out: Activity; summary of the method: as §1
[22] = Cytotoxicity against human SF268 cells assessed as cell growth at 10^-5 M after 48 hrs by SRB assay relative to control; format: functional; details: SF-268, 48 h, read-out: Activity; summary of the method: as §1
[23] = Cytotoxicity against human UACC257 cells assessed as cell growth at 10^-5 M after 48 hrs by SRB assay relative to control; format: functional; details: UACC-257, 48 h, read-out: Activity; summary of the method: as §2
[24] = Cytotoxicity against human NCI-H322M cells assessed as cell growth at 10^-5 M after 48 hrs by SRB assay relative to control; format: functional; details: read-out: Activity; summary of the method: as §1
[25] = Cytotoxicity against human T47D cells assessed as cell growth at 10^-5 M after 48 hrs by SRB assay relative to control; format: functional; details: read-out: Activity; summary of the method: as §2
[26] = Cytotoxicity against human A498 cells assessed as cell growth at 10^-5 M after 48 hrs by SRB assay relative to control; format: functional; details: A498, 48 h, read-out: Activity; summary of the method: as §1
[27] = Cytotoxicity against human CCRF-CEM cells assessed as cell growth at 10^-5 M after 48 hrs by SRB assay relative to control; format: functional; details: read-out: Activity; summary of the method: as §1
[28] = Cytotoxicity against human DU145 cells assessed as cell growth at 10^-5 M after 48 hrs by SRB assay relative to control; format: functional; details: DU-145, 48 h, read-out: Activity; summary of the method: as §1
[29] = Cytotoxicity against human MCF7 cells assessed as cell growth at 10^-5 M after 48 hrs by SRB assay relative to control; format: functional; details: MCF7, 48 h, read-out: Activity; summary of the method: as §1
[30] = Cytotoxicity against human EKVX cells assessed as cell growth at 10^-5 M after 48 hrs by SRB assay relative to control; format: functional; details: read-out: Activity; summary of the method: as §1
[31] = Cytotoxicity against human Hs 578T cells assessed as cell growth at 10^-5 M after 48 hrs by SRB assay relative to control; format: functional; details: read-out: Activity; summary of the method: as §1
[32] = Cytotoxicity against human NCI-H23 cells assessed as cell growth at 10^-5 M after 48 hrs by SRB assay relative to control; format: functional; details: NCI-H23, 48 h, read-out: Activity; summary of the method: as §1
[33] = Cytotoxicity against human SKOV3 cells assessed as cell growth at 10^-5 M after 48 hrs by SRB assay relative to control; format: functional; details: SK-OV-3, 48 h, read-out: Activity; summary of the method: as §2
[34] = Cytotoxicity against human SF539 cells assessed as cell growth at 10^-5 M after 48 hrs by SRB assay relative to control; format: functional; details: SF-539, 48 h, read-out: Activity; summary of the method: as §2
[35] = Cytotoxicity against human MDA-MB-231 cells assessed as cell growth at 10^-5 M after 48 hrs by SRB assay relative to control; format: functional; details: MDA-MB-231, 48 h, read-out: Activity; summary of the method: as §1

| SMILES | growth at 10 µM [1] [%] | growth at 10 µM [2] [%] | growth at 10 µM [3] [%] | CC50 at 120 h [4] [µg/mL] | growth at 10 µM [5] [%] | growth at 10 µM [6] [%] | growth at 10 µM [7] [%] | growth at 10 µM [8] [%] | growth at 10 µM [9] [%] | growth at 10 µM [10] [%] | growth at 10 µM [11] [%] | growth at 10 µM [12] [%] | growth at 10 µM [13] [%] | growth at 10 µM [14] [%] | growth at 10 µM [15] [%] | growth at 10 µM [16] [%] | growth at 10 µM [17] [%] | growth at 10 µM [18] [%] | growth at 10 µM [19] [%] | growth at 10 µM [20] [%] | further results |
| --- | --- | --- | --- | --- | --- | --- | --- | --- | --- | --- | --- | --- | --- | --- | --- | --- | --- | --- | --- | --- | --- |
| CC(=O)Nc1ccc(OCc2nnc(SCC(=O)Nc3ccc(Br)cc3)n2Cc2ccccc2)cc1 | 58.6 | 103 | 56.4 | ≥ 3.99 | 85.7 | 80.3 | 72.4 | 72.2 | 66 | 33.4 | 69.8 | 90.3 | 78.5 | 85.6 | 102 | 28.9 | 60.4 | 77.8 | 59 | 97.7 | growth at 10 µM [21]: 102%; growth at 10 µM [22]: 70.9%; growth at 10 µM [23]: 98.4%; growth at 10 µM [24]: 81.2%; growth at 10 µM [25]: 69.6%; growth at 10 µM [26]: 82.1%; growth at 10 µM [27]: 56.3%; growth at 10 µM [28]: 72.6%; growth at 10 µM [29]: 70.2%; growth at 10 µM [30]: 70%; growth at 10 µM [31]: 97.9%; growth at 10 µM [32]: 75.2%; growth at 10 µM [33]: 110%; growth at 10 µM [34]: 92.8%; growth at 10 µM [35]: 75% |
| Cc1ccc(C(C)C)c(OCc2nnc(SCC(=O)Nc3ccc(S(N)(=O)=O)cc3)n2Cc2ccccc2)c1 | 76 | 93.8 | 54.3 | 13 (≈ 23 µM) | 81.6 | 66.6 | 65.8 | 80.9 | 76.2 | 68.2 | 50.3 | 79.1 | 50.6 | 73.8 | 89.3 | 78.4 | 64.2 | 70.5 | 91.7 | 65.1 | growth at 10 µM [21]: 74.7%; growth at 10 µM [22]: 74%; growth at 10 µM [23]: 89%; growth at 10 µM [24]: 89.3%; growth at 10 µM [25]: 33.3%; growth at 10 µM [26]: 74.7%; growth at 10 µM [27]: 35.6%; growth at 10 µM [28]: 82.3%; growth at 10 µM [29]: 50%; growth at 10 µM [30]: 55.5%; growth at 10 µM [31]: 86.2%; growth at 10 µM [32]: 63.8%; growth at 10 µM [33]: 109%; growth at 10 µM [34]: 89.5%; growth at 10 µM [35]: 69.1% |
| Cc1ccc(C(C)C)c(OCc2nnc(SCC(=O)Nc3ccc(Cl)cc3)n2Cc2ccccc2)c1 | 41.6 | 93.6 | 76.9 | 65.9 (≈ 126 µM) | 56.5 | 88 | 97.4 | 108 | 103 | 64.4 | 90.5 | 81.2 | 27.9 | 89.7 | 113 | 97.5 | 76.7 | 72.3 | 65.9 | -6.63 | growth at 10 µM [21]: 63.9%; growth at 10 µM [22]: 88.6%; growth at 10 µM [23]: 105%; growth at 10 µM [24]: 72.5%; growth at 10 µM [25]: 78.6%; growth at 10 µM [26]: 78%; growth at 10 µM [27]: 72.7%; growth at 10 µM [28]: 90.5%; growth at 10 µM [29]: 75.7%; growth at 10 µM [30]: 69.6%; growth at 10 µM [31]: 75.5%; growth at 10 µM [32]: 80.6%; growth at 10 µM [33]: 109%; growth at 10 µM [34]: 85.4%; growth at 10 µM [35]: 75.7% |

Reference: ChEMBL document CHEMBL3861959, “Synthesis and antiproliferative evaluation of novel 2-(4H-1,2,4-triazole-3-ylthio)acetamide derivatives as inducers of apoptosis in cancer cells” (Eur J Med Chem, 2016)
